Measurements reported in ChEMBL document CHEMBL1123755, “Conformationally defined adrenergic agents. 5. Resolution, absolute configuration, and pharmacological characterization of the enantiomers of 2-(5,6-dihydroxy-1,2,3,4-tetrahydro-1-naphthyl)imidazoline: a potent agonist at alpha-adrenoceptors” (J Med Chem, 1987).

Tests used:
[1] = E max value expressed as percent maximum response of the tissue(PBZ-DSV) to norepinephrine
Method in brief: (§1)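 Dog saphenous vein strips in Krebs buffer (pH 7.40, 95% O2/5% CO2, 37 °C), 2 g preload, isometric contraction. After equilibration and maximal NE (10⁻⁴ M) contraction, washed 60 min, exposed to PBZ 10⁻⁷ M for 30 min, washed 60 min. Control cumulative NE curve, then after 45–60 min washout, cumulative agonist curve. Molar ED50; index = ED50 NE / ED50 compound; Emax as % of NE maximum.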

[2] = E max value expressed as percent maximum response of the tissue(rabbit aorta) to norepinephrine; format: tissue-based
Method in brief: (§2)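 Helical rabbit aortic strip in 10-mL bath of Krebs buffer (pH 7.4, 37 ± 0.5 °C), 2 g initial tension, force-transducer contraction. Cumulative dose–response to NE (10⁻⁸ to 10⁻³ M), each dose to plateau. Washed every 10–15 min for 60–90 min and reset to 2 g before the test compound series. Molar ED50; index = ED50 NE / ED50 compound; Emax as % of NE maximum.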

[3] = Ratio of ED50 of norepinephrine to that in PBZ-DSV; format: functional; method in brief: as §1
[4] = Ratio of ED50 of norepinephrine to that in rabbit aorta.; format: functional; method in brief: as §2
[5] = molecular target: T1, Adrenergic receptor alpha-1 (Rattus norvegicus, UniProt P15823+P23944+P43140); assay: Binding affinity for alpha-1 adrenergic receptor in rat liver using [3H]prazosin.
T1 sequence (P15823 whole entry): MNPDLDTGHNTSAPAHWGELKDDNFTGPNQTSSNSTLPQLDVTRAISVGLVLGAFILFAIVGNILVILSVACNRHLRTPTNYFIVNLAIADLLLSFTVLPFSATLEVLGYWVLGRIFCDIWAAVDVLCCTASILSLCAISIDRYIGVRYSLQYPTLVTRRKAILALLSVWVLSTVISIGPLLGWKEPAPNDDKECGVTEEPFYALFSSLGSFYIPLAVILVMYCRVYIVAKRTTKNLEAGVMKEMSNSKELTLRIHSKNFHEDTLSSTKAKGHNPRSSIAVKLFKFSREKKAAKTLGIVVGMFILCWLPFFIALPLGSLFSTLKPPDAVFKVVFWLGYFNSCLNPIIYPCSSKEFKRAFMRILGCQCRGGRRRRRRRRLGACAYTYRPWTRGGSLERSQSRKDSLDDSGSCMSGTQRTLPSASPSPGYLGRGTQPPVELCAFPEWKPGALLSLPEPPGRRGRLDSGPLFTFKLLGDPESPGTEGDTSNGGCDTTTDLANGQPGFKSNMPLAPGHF
T1 sequence (P23944 whole entry): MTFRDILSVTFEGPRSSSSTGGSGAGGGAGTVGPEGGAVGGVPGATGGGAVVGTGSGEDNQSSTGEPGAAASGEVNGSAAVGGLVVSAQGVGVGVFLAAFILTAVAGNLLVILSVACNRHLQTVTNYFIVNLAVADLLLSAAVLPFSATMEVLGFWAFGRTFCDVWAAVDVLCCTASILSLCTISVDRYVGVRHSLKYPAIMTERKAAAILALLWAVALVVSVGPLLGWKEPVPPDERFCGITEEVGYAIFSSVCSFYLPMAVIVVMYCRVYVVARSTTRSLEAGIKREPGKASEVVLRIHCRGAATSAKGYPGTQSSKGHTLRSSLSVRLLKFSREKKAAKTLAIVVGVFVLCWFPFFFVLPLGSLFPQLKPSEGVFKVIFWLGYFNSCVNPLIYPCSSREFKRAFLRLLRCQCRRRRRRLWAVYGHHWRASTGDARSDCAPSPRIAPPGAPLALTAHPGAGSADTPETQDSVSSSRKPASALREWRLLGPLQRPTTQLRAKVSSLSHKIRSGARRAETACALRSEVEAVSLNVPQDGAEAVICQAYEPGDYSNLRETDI
T1 sequence (P43140 whole entry): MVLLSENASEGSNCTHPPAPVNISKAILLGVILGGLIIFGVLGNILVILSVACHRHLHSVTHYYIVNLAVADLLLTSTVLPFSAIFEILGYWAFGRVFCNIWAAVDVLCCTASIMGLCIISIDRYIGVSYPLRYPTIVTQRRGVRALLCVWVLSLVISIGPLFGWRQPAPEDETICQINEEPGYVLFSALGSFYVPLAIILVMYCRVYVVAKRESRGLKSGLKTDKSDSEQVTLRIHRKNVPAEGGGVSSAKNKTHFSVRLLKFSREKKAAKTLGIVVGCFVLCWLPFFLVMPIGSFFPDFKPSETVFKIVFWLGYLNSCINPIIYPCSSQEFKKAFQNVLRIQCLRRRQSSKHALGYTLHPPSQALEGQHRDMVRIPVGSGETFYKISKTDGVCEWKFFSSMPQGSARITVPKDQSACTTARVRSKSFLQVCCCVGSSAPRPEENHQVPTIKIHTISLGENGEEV
Method in brief: (§3)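 Pooled male Sprague–Dawley rat liver membranes (50–150 µg/mL protein) in 50 mM Tris-HCl pH 7.7. [3H]prazosin, 50 min at 25 °C, 1.0 mL final volume; nonspecific binding with phentolamine 10⁻⁵ M. GF/B filtration, scintillation counting. At least four concentrations (10⁻¹⁰–10⁻³ M) run in duplicate; IC50 by logit plot; Ki by Cheng–Prusoff.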

[6] = molecular target: T2, Adrenergic receptor alpha-2 (Rattus norvegicus, UniProt P22086+P19328+P22909); assay: Binding affinity for alpha-2 adrenergic receptor in rat cortex using [3H]rauwolscine.
T2 sequence (P22086 whole entry): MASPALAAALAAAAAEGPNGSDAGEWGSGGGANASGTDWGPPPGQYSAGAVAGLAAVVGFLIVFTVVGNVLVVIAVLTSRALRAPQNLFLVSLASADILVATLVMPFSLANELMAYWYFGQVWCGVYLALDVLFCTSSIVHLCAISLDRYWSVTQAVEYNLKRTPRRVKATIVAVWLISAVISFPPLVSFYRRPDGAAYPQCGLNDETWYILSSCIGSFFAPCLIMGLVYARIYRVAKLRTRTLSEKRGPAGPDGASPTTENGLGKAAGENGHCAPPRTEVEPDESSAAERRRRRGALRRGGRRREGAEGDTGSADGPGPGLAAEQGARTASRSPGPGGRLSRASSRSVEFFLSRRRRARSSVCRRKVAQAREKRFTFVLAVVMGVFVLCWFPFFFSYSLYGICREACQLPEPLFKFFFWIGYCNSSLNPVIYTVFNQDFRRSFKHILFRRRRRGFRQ
T2 sequence (P19328 whole entry): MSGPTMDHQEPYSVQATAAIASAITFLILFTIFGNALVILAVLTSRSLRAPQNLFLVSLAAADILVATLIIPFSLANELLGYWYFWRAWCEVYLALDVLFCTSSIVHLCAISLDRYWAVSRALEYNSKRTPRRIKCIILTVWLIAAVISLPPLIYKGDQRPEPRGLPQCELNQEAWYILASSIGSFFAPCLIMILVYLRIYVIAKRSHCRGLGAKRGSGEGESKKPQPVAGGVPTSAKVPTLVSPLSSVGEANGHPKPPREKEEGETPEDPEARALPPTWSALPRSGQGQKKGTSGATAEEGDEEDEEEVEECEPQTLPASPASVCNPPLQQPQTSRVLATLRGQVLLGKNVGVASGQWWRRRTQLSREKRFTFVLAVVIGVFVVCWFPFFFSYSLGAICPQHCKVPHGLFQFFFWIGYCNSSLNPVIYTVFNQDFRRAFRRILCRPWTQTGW
T2 sequence (P22909 whole entry): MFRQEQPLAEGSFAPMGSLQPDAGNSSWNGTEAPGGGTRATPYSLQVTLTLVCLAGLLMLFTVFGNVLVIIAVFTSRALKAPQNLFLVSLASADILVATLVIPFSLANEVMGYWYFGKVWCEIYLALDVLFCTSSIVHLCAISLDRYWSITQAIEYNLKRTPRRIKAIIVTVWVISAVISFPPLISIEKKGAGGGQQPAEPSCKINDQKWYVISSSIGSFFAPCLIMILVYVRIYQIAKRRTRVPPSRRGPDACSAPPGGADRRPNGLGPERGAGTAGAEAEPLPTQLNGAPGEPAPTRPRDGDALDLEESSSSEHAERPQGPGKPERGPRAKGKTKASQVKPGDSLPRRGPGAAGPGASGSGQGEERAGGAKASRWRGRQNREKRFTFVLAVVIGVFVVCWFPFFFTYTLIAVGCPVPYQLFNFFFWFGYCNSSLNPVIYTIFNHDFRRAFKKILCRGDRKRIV
Method in brief: as §3, with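 “cerebral cortex” for “liver”, “[3H]rauwolscine, 2 h” for “[3H]prazosin, 50 min”, “0” for “25”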

Row | SMILES | E max [1] | E max [2] | Index [3] | Index [4] | Ki [5] [µM] | Ki [6] [µM]
1 | Oc1ccc2c(c1O)CCC[C@H]2C1=NCCN1 | 102 | 128 | 248 | 29 | 0.523 | 0.00055
2 | Oc1ccc2c(c1O)CCCC2C1=NCCN1 (racemic) | 102 | 114 | 184 | 13 |  | 
3 | Oc1ccc2c(c1O)CCC[C@@H]2C1=NCCN1 | 74 | 94 | 15.4 | 1 | 0.817 | 0.028
